Data published in ChEMBL document CHEMBL1133458, “Synthesis and pharmacological evaluation of thiopyran analogues of the dopamine D3 receptor-selective agonist (4aR,10bR)-(+)-trans-3,4,4a,10b-tetrahydro-4-n-propyl-2H,5H [1]b enzopyrano[4,3-b]-1,4-oxazin-9-ol (PD 128907)” (J Med Chem, 2000).

Key:
D(3) dopamine receptor [1] = molecular target: T1, D(3) dopamine receptor (Rattus norvegicus, UniProt P19020); assay: Agonist activity by measuring the [3H]-thymidine uptake against Dopamine receptor D3 from rat; assay type: functional
T1 sequence (P19020 whole entry): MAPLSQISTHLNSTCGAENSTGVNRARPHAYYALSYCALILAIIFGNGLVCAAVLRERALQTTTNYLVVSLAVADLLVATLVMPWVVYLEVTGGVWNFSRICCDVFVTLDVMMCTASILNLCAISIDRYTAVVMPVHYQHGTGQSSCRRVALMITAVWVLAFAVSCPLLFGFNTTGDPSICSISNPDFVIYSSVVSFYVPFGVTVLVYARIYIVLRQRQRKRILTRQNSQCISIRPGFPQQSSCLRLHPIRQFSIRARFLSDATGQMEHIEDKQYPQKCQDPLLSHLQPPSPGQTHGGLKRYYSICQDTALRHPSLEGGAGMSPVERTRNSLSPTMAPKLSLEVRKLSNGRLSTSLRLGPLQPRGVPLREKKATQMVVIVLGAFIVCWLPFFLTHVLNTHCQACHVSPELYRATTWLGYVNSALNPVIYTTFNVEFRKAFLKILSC

D(4) dopamine receptor [2] = molecular target: T2, D(4) dopamine receptor (Homo sapiens, UniProt P21917); assay: Tested for antagonist binding affinity by measuring displacement of [3H]spiperone from Human Dopamine receptor D4 expressed in CHO K-1 cells; assay type: cell-based
T2 sequence (P21917 whole entry): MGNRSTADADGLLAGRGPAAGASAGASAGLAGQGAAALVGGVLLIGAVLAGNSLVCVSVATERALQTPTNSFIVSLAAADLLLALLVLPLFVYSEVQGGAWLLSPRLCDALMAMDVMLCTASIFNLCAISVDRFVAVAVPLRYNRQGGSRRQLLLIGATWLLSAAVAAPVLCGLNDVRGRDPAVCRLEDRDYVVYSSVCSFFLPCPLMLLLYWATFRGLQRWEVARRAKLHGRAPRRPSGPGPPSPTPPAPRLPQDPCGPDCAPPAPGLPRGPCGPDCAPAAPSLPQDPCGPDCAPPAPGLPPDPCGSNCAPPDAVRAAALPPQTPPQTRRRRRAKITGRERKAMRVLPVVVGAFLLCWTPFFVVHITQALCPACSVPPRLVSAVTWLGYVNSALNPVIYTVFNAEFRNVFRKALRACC
Procedure, shortened: (§1)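 Displacement of antagonist radioligand [3H]spiperone from D2L or D4.2 receptors; Ki values are means of three separate experiments varying by no more than 25%.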

D(2) dopamine receptor [3] = molecular target: T3, D(2) dopamine receptor (Homo sapiens, UniProt P14416); assay: Human Dopamine receptor D2L affinities to determine agonist activity, using [3H]N-0437 as radioligand; assay type: functional
T3 sequence (P14416 whole entry): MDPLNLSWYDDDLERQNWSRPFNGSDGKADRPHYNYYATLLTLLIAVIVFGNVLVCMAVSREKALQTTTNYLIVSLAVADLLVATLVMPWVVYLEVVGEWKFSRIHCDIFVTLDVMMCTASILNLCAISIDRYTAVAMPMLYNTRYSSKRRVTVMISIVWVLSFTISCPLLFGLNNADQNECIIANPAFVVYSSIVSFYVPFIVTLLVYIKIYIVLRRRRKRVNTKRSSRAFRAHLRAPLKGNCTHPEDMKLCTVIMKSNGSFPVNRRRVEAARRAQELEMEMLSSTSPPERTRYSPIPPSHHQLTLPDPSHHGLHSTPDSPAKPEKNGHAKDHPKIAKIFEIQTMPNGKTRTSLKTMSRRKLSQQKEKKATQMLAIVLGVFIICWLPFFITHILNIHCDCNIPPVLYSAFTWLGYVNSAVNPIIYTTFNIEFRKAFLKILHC

[4] = molecular target: T4, 5-hydroxytryptamine receptor 1A (Rattus norvegicus, UniProt P19327); assay: Tested for binding affinity by measuring displacement of [3H]8-OH-DPAT from rat serotonin 5-hydroxytryptamine 1A receptor in rat hippocampus; assay type: tissue-based
T4 sequence (P19327 whole entry): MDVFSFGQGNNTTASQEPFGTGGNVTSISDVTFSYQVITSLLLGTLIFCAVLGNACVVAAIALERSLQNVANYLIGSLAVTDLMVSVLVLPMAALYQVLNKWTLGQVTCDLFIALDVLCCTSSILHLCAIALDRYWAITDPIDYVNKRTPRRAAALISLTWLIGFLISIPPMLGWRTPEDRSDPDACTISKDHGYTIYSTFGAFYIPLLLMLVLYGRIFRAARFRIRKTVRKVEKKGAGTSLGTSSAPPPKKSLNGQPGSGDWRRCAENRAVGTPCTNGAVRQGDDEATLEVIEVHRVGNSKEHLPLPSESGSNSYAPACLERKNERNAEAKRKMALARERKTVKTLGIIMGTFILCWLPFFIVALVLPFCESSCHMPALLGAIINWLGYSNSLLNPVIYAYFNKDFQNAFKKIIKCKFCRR
Procedure, shortened: (§2)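 Rat brain binding: hippocampal 5HT1A with [3H]8-OH-DPAT, cortical 5HT2 with [3H]ketanserin as radioligand; values means of three separate experiments, varying no more than 25%.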

D(3) dopamine receptor [5] = molecular target: D(3) dopamine receptor (Homo sapiens, UniProt P35462); assay: Tested for antagonist binding affinity by measuring displacement of [3H]spiperone from Human Dopamine receptor D3 expressed in CHO K-1 cells; assay type: cell-based
D(3) dopamine receptor (Homo sapiens, UniProt P35462), sequence (P35462 whole entry): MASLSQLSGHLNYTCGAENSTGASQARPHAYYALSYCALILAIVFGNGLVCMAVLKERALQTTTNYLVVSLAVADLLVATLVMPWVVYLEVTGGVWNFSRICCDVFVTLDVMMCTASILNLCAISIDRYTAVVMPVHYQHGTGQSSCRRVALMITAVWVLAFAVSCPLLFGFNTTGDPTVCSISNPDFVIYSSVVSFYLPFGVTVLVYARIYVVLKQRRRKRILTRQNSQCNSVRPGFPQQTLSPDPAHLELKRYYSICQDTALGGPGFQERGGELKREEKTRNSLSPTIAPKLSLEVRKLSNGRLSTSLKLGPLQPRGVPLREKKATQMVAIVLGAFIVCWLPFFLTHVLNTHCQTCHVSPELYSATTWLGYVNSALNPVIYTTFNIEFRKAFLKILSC

D(2) dopamine receptor [6] = molecular target: T3, D(2) dopamine receptor; assay: Tested for antagonist binding affinity by measuring displacement of [3H]spiperone from Human Dopamine receptor D2L expressed in CHO K-1 cells; assay type: cell-based; procedure, shortened: as §1
D(2) dopamine receptor [7] = molecular target: D(2) dopamine receptor (Rattus norvegicus, UniProt P61169); assay: Agonist activity by measuring the [3H]thymidine uptake against Dopamine receptor D2L from rat; assay type: functional
D(2) dopamine receptor (Rattus norvegicus, UniProt P61169), sequence (P61169 whole entry): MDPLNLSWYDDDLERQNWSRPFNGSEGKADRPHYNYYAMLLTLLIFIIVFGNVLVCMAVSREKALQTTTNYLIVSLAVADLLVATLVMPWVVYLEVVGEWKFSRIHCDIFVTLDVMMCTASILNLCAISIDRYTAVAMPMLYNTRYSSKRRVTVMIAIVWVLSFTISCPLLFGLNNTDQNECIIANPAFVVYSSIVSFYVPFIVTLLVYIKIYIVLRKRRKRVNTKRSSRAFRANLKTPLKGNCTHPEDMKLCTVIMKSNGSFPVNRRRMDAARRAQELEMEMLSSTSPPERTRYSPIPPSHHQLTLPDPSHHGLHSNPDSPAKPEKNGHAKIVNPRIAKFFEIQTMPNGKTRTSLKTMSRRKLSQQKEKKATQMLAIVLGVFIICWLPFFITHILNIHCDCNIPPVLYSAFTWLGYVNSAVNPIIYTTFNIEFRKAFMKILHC

[8] = molecular target: D(3) dopamine receptor (Rattus norvegicus) (UniProt P19020); assay: (§3) Intrinsic activity (IA) by the mitogenesis assay
D(3) dopamine receptor (Rattus norvegicus), sequence (P19020 whole entry): as the sequence (P19020 whole entry) above

[9] = molecular target: D(3) dopamine receptor (Rattus norvegicus) (UniProt P19020); assay: Antagonist activity by measuring the inhibition of quinpirole stimulated [3H]- thymidine uptake against Dopamine receptor D3; the compound is active; assay type: functional; details: filed as antagonist
[10] = molecular target: Serotonin 2 (5-HT2) receptor (Rattus norvegicus, UniProt P30994+P08909+P14842); assay: Tested for binding affinity by measuring displacement of [3H]ketanserin from rat serotonin 5-hydroxytryptamine 2 receptor in rat cortex; procedure, shortened: as §2
D(2) dopamine receptor [11] = molecular target: T3, D(2) dopamine receptor; assay: Tested for agonist binding affinity by measuring displacement of [3H]NPA from Human Dopamine receptor D2L expressed in CHO K-1 cells; assay type: cell-based
Procedure, shortened: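 Agonist-state D2L affinity measured by displacement of [3H]NPA (N-propylnorapomorphine); Ki values are means of three separate experiments varying by no more than 25%.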

[12] = molecular target: D(3) dopamine receptor (Rattus norvegicus) (UniProt P19020); assay: as §3; assay type: functional
D(3) dopamine receptor [13] = molecular target: T1, D(3) dopamine receptor; assay: Agonist activity by measuring the [3H]thymidine uptake against Dopamine receptor D3 from rat; assay type: functional
Rattus norvegicus [14] = organism: Rattus norvegicus; assay: Flat body posture after 30 min in 4 reserpinized rats; assay type: functional
Procedure, shortened: (§4)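 Male Wistar rats (180-200 g) given reserpine 10 mg/kg sc 18-24 h before; test drug in ethanol/saline, 1 mL/kg sc in neck after acclimation in single boxes; number of rats showing the behaviour during first 30 min after injection recorded; saline n=8.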

Rattus norvegicus [15] = organism: Rattus norvegicus; assay: Lower lip retraction after 30 min in 4 reserpinized rats; assay type: functional; procedure, shortened: as §4
Rattus norvegicus [16] = organism: Rattus norvegicus; assay: Sniffing after 30 min in 4 reserpinized rats; assay type: functional; procedure, shortened: as §4
Rattus norvegicus [17] = organism: Rattus norvegicus; assay: Yawning after 30 min in reserpinized rats; assay type: functional
Procedure, shortened: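 Male Wistar rats (180-200 g) reserpinized with 10 mg/kg sc reserpine 18-24 h prior; drug dissolved in a few drops warmed 96% ethanol then saline, 1 mL/kg sc; yawns counted per rat over first 30 min post-injection, mean ± SEM.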

[18] = molecular target: T4, 5-hydroxytryptamine receptor 1A; assay: Tested for binding affinity by measuring displacement of [3H]8-OH-DPAT from rat serotonin 5-hydroxytryptamine 1A receptor in rat hippocampus; NA means Not Active; assay type: tissue-based
Procedure, shortened: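 Rat hippocampal 5HT1A receptors labelled with [3H]8-OH-DPAT; values are means of three separate experiments varying by no more than 25%.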

D(4) dopamine receptor [19] = molecular target: T2, D(4) dopamine receptor; assay: Tested for antagonist binding affinity by measuring displacement of [3H]-spiperone from Human Dopamine receptor D4 expressed in CHO K-1 cells; assay type: cell-based
Procedure, shortened: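 Antagonist-radioligand binding: displacement of [3H]spiperone from D4.2 dopamine receptors; Ki values means of three separate experiments, varying no more than 25%.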

Row | Compound | Ki (D(4) dopamine receptor [2]) [nM] | Ki [4] [nM] | Ki (D(3) dopamine receptor [5]) [nM] | Ki (D(2) dopamine receptor [6]) [nM] | EC50 (D(2) dopamine receptor [7]) [nM] | Ki (D(2) dopamine receptor [11]) [nM] | further results
1 | CCCN1CCO[C@@H]2c3cc(O)ccc3OC[C@H]21 [listing 1 of 2 here] | 169 | 1670 | 1.4 | 1180 | 5.7 |  | EC50 (D(3) dopamine receptor [1]): 0.36 nM; Ki (D(2) dopamine receptor [3]): 42 nM
2 | CCCN1CCO[C@@H]2c3cc(O)ccc3OC[C@H]21 [listing 2 of 2 here] |  |  |  |  |  |  | Intrinsic activity [8]: 54%; Activity [9]: Antagonist
3 | CCCN1CCO[C@H]2c3cc(O)ccc3SC[C@@H]21 | > 3300 | > 1000 | 3000 |  |  | 854 | Ki [10]: > 5 µM
4 | CCCN1CCO[C@@H]2c3cc(O)ccc3OC[C@@H]21 (relative stereo) |  |  | > 10000 | > 10000 |  |  | 
5 | CCCN1CCO[C@@H]2c3cc(O)ccc3SC[C@@H]21 (relative stereo) | 193 |  | 3.58 |  | 122 | 74 | Intrinsic activity [12]: 57%; EC50 (D(3) dopamine receptor [13]): 36 nM; FB (Rattus norvegicus [14]): 0; LL (Rattus norvegicus [15]): 0; Activity [9]: Antagonist; Sni (Rattus norvegicus [16]): 0; Ya (Rattus norvegicus [17]): 11; Ki [18]: Not Active
6 | CCCN1CCO[C@@H]2c3cc(O)ccc3OC[C@H]21 (relative stereo) |  |  | 78 | > 10000 |  |  | 
7 | CCCN1CCOC2c3cc(O)ccc3[S+]([O-])CC21 (stereo unspecified) |  |  | 29 |  |  | 197 | IC50 (D(4) dopamine receptor [19]): > 10 µM; Ki [18]: Not Active
8 | CCCN1CCO[C@H]2c3cc(O)ccc3OC[C@@H]21 |  |  | > 10000 | > 10000 |  |  | 
9 | CCCN1CCO[C@@H]2c3cc(O)ccc3SC[C@H]21 | 17.6 | 30 | 2.87 |  | 0.013 | 1.14 | Intrinsic activity [12]: 45%; EC50 (D(3) dopamine receptor [13]): 0.007 nM; FB (Rattus norvegicus [14]): 4; LL (Rattus norvegicus [15]): 3; Ki [10]: > 5 µM; Sni (Rattus norvegicus [16]): 4; Ya (Rattus norvegicus [17]): 0
10 | CCCN1CCOC2c3cc(O)ccc3SCC21 (trans isomer) | 44.4 |  | 1.56 | 533 |  |  | 
